Test results as given in ChEMBL document CHEMBL1135681, “Syntheses and structure-activity relationships of nonnatural beta-C-nucleoside 5'-triphosphates bearing an aromatic nucleobase with phenolic hydroxy groups: inhibitory activities against DNA polymerases” (J Med Chem, 2002).

Key:
[1] = molecular target: Nucleic Acid; assay: Inhibitory activity against Z-Taq DNA polymerase; type: nucleic-acid assay, Thermus aquaticus
Procedure, shortened: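 Z-Taq amplification in 1× Z-Taq buffer, 3 mM Mg2+, 0.2 mM each dNTP, with various nonnatural triphosphate concentrations. Cycling: 95 °C 5 min; 25 cycles of 95 °C 30 s, 50 °C 30 s, 72 °C 30 s; final 72 °C 5 min. Phosphorimager quantitation of product bands; IC50 as 50% inhibition concentration; mean of two independent experiments.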

[2] = molecular target: Nucleic Acid; assay: Inhibitory activity against Pfu DNA polymerase.; type: nucleic-acid assay, Pyrococcus furiosus
Procedure, shortened: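 Native Pfu polymerase (Pyrococcus furiosus) in native Pfu buffer, 2 mM Mg2+, 0.2 mM each dNTP, with various concentrations of nonnatural triphosphate. Cycling: 95 °C 5 min; 30 cycles of 95 °C 30 s, 50 °C 30 s, 72 °C 60 s; final 72 °C 5 min. PCR bands quantified by phosphorimager; IC50 at 50% inhibition; average of two independent runs.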

[3] = molecular target: Nucleic Acid; assay: Inhibitory activity against LA-Taq DNA polymerase; type: nucleic-acid assay, Thermus aquaticus
Procedure, shortened: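 LA-Taq PCR in 1× LA-Taq buffer with 2.5 mM Mg2+ and 0.2 mM each dNTP, plus graded levels of nonnatural triphosphate. Cycling: 95 °C 5 min; 30 cycles of 95 °C 30 s, 50 °C 30 s, 72 °C 60 s; final 72 °C 5 min. Amplified bands measured by phosphorimager; concentration for 50% inhibition determined; two independent experiments averaged.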

[4] = Inhibitory activity against Ex Taq DNA polymerase; type: nucleic-acid assay, Thermus aquaticus
Procedure, shortened: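 PCR inhibition assay in 1× Ex Taq buffer, 2 mM Mg2+, 0.2 mM each dNTP, with various concentrations of nonnatural triphosphate added. Cycling: 95 °C 5 min; 30 cycles of 95 °C 30 s, 50 °C 30 s, 72 °C 60 s; final 72 °C 5 min. Product bands quantified by phosphorimager; IC50 taken as concentration giving 50% inhibition of amplification; mean of two independent experiments.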

[5] = molecular target: Pyrobest DNA polymerase (Pyrococcus sp.); assay: Inhibitory activity against Pyrobest DNA polymerase.

IC50 [1] | IC50 [2] | IC50 [3] | IC50 [4] | IC50 [5] | Compound
3100 µM | 800 µM | 2400 µM | 1700 µM | 1400 µM | O=P(O)(O)OP(=O)(O)OP(=O)(O)OCC1O[C@@H](c2ccccc2O)CC1O (stereo not given in full)
> 16000 µM | > 16000 µM | > 16000 µM | > 16000 µM | > 16000 µM | O=P(O)(O)OP(=O)(O)OP(=O)(O)OCC1O[C@@H](c2ccccc2)CC1O (stereo not given in full)
300 µM | 200 µM | 700 µM | 30 µM | 500 µM | O=P(O)(O)OP(=O)(O)OP(=O)(O)OCC1O[C@@H](c2ccc(O)c(O)c2)CC1O (stereo not given in full)
6200 µM | 900 µM | 3100 µM | 1900 µM | 2700 µM | O=P(O)(O)OP(=O)(O)OP(=O)(O)OCC1O[C@@H](c2cccc(O)c2)CC1O (stereo not given in full)
3700 µM | 900 µM | 3700 µM | 1600 µM | 1500 µM | O=P(O)(O)OP(=O)(O)OP(=O)(O)OCC1O[C@@H](c2ccc(O)cc2)CC1O (stereo not given in full)
